Laboratory results: ChEMBL document CHEMBL1212759, “Antifungal activity of colistin against mucorales species in vitro and in a murine model of Rhizopus oryzae pulmonary infection” (Antimicrob Agents Chemother, 2010)
Calls of active or inactive are those of the source. The calls are words filed in the database; no cut-off is given here.

Legend:
Format in all cases: functional, organism-based
Rhizopus arrhizus [1] = experiment: Fungicidal activity against Rhizopus oryzae 5799 at 2 ug/ml after 6 hrs by DiBAC staining
Outline: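 Spores were grown to mycelia in RPMI 1640 plus 0.15% Junlon, shaken 18 h at 37°C. Mycelia were pelleted and exposed 6 h at 37°C with shaking to colistin (two levels), amphotericin B 2 μg/ml, or drug-free medium. They were washed in MOPS pH 7, stained with DiBAC 2 μg/ml for 1 h in the dark at ambient temperature, and imaged by fluorescence microscopy with an FITC filter.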

Rhizopus arrhizus [2] = experiment: Antimicrobial activity against Rhizopus oryzae infected in BALB/c mouse pulmonary mucormycosis model assessed as effect on fungus-induced mortality rate at 80 mg/kg/day, ip after 10 days
Outline: (§1)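 Female BALB/c mice (18–22 g) were immunosuppressed with cyclophosphamide 75 mg/kg i.p. and cortisone acetate 300 mg/kg s.c., then infected intranasally with ~3,500 R. oryzae spores. Colistimethate 40 mg/kg i.p. was given every 12 h for 5 days, starting 3 h post-infection; controls got saline. Groups of 10, run three times. Mortality was followed twice daily for 10 days; lung fungal burden by qPCR of rRNA gene, duplicate.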

Rhizopus arrhizus [3] = experiment: Antimicrobial activity against Rhizopus oryzae infected in BALB/c mouse pulmonary mucormycosis model assessed as increase in survival rate at 5 mg/kg/day, itn after 10 days
Outline: (§2)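 Female BALB/c mice were immunosuppressed with cyclophosphamide and cortisone acetate and infected intranasally with ~3,500 R. oryzae spores. As prophylaxis, intranasal colistimethate 2.5 mg/kg was given every 12 h for 5 days, starting 1 day before infection; on infection day it was given 3 h after spores. Groups of 10, run three times. Survival was followed over 10 days; lung burden by rRNA-gene qPCR.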

Rhizopus arrhizus [4] = experiment: Antifungal activity against Rhizopus oryzae infected in BALB/c mouse pulmonary mucormycosis model assessed as decrease in fungal burden at 80 mg/kg/day, ip by RT-qPCR analysis; outline: as §1
Rhizopus arrhizus [5] = experiment: Antifungal activity against Rhizopus oryzae infected in BALB/c mouse pulmonary mucormycosis model assessed as decrease in fungal burden at 5 mg/kg/day, itn by RT-qPCR analysis; outline: as §2

`C[C@@H]1[C@H](O)[C@@H](C)/C=C/C=C/C=C/C=C/C=C/C=C/C=C/[C@H](O[C@@H]2O[C@H](C)[C@@H](O)[C@H](N)[C@@H]2O)C[C@@H]2O[C@](O)(C[C@@H](O)C[C@@H](O)[C@H](O)CC[C@@H](O)C[C@@H](O)CC(=O)O[C@H]1C)C[C@H](O)[C@H]2C(=O)O` was tested, and the Activity (Rhizopus arrhizus [1]) was “Active”.
For COLISTIMETHATE, the Activity (Rhizopus arrhizus [2]) was “inactive”, the survival (Rhizopus arrhizus [3]) was 61% and the inhibition (Rhizopus arrhizus [4]) was “inactive”. The inhibition (Rhizopus arrhizus [5]) was “Active”.
